Sampled rows, rich in hits. Any-hit rate of the full collection: about 3.9%.
HIF activator – HIF pathway transcriptional activation. U2OS HRE-luciferase reporter, luminescence; normalized: DMSO 0%, desferrioxamine 100%. 300,000 compounds, 0.32% hits. activation, % at 7.5 µM (by protocol);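 active = mean activation of at least 10% of the iron chelator positive control signal, with at least half of replicates also reaching 10%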
SR-BI HDL uptake – mouse SR-BI HDL lipid transfer inhibition | inhibition, % at 12.5 µM | ldlA[mSR-BI] CHO cells, DiI-HDL uptake fluorescence, 3 h | 320,000 compounds, 0.96% hits;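 active = mean replicate inhibition of at least 70% and a set share of replicates each scoring 70 or more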;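 note: 0% = median of neutral control wells and 100% = median of positive control wells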
AHR activator – activates the human aryl hydrocarbon receptor; AHR-responsive luciferase reporter cells, luminescence; activation, % at 5 µM; 320,000 compounds, 2.5% hits; P35869; in the data active = activation above about 47%;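 note: 0% = vehicle wells and 100% = reference agonist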
GAA850 FXN act – activators of GAA850 frataxin (FXN) promoter; 360,000 compounds, 0.56% hits; HEK293 lucGAA850 FXN promoter luciferase reporter, 24 h; percent of 10 µM SAHA response; activation, % at 6 µM; AID 540364;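 active = activation above the average of all compounds screened plus 3 SD, cutoff fixed separately per campaign, cut at about 7.5% in these data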;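 note: 0% = DMSO wells and 100% = 10 µM SAHA wells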
ABCB6 inh MLPCN – inhibitors of human ABC transporter ABCB6. Q9NP58. fluorescence ratio to DMSO, % at 10 µM. K562-ABCB6 porphyrin accumulation, flow cytometry, 1 h; stronger effect = lower value. 360,000 compounds, 0.19% hits;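 active = fluorescence ratio to DMSO below 75%, the collection mean minus 3 SD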;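 note: signal is porphyrin accumulated inside mitochondria; 100% equals median channel fluorescence of DMSO control wells; lower ratio means ABCB6 inhibition with less porphyrin fluorescence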
Target sequence (Q9NP58 whole entry, looked up): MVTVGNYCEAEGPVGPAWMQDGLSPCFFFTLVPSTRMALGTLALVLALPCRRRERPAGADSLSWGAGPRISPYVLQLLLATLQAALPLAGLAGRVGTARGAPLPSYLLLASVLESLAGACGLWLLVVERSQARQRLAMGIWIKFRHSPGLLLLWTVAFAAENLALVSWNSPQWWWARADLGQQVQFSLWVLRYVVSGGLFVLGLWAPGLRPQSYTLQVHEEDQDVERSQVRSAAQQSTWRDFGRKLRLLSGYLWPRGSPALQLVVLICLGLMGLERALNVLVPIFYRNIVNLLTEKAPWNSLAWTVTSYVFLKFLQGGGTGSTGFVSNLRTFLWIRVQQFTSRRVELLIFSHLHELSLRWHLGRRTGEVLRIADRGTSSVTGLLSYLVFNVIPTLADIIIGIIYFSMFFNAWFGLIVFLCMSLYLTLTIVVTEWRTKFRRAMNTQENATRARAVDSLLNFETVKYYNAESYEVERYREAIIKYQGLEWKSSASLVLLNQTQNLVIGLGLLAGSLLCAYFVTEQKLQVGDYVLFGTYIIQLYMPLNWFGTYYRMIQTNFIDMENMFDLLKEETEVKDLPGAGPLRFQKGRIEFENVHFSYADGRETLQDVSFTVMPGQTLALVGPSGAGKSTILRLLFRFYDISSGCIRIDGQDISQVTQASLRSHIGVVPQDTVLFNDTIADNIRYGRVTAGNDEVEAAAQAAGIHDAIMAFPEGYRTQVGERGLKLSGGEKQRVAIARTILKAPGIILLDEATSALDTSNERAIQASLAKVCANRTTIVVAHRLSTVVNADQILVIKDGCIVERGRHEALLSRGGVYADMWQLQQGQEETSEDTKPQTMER
SR-BI DiI-HDL act – enhances SR-BI lipid uptake from DiI-HDL; AID 504775; 320,000 compounds, 0.096% hits; activation, % at 12.5 µM; CHO ldlA[mSR-BI] cells, DiI-HDL uptake fluorescence, 3 h; 100 = double the neutral-control signal;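 active = mean replicate activation of at least 60% and every replicate at or above 60%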;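 note: 0% = median plate neutral-control signal and 100% = twice that signal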
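Assay system: CHO ldlA[mSR-BI] cells, LDL receptor-null, SR-BI overexpressing; medium: Ham's F12 with 0.5% BSA, HEPES 25 mM, pH 7.4; also added: DiI-HDL 10 µg/mL; timing: 3 h uptake period with compound, 37 °C; signal: DiI fluorescence, bottom read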
GAA30 FXN cntr – counter-screen for GAA850 frataxin promoter activators: GAA30 promoter activation | shares compounds with GAA850 FXN act | HEK293 lucGAA30 FXN promoter luciferase, 24 h; DMSO = 0%, 5 µM ipriflavone = 100% | activation, % at 6 µM | 1,900 compounds, 66% hits;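 active = mean activation above the mean of solvent-only control wells plus 3 SD, cut at about 22% in these data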;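 note: counterscreen of GAA850 promoter hits where activity marks nonselective or luminescence artifacts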
FXN GAA850 conf – GAA850 FXN promoter activation confirmation; shares compounds with GAA850 FXN act; HEK293 lucGAA850 FXN promoter luciferase reporter, 24 h; 100% = activation by SAHA; activation, % at 6 µM; 1,900 compounds, 86% hits; AID 588351;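 active = mean activation above a set limit taken from the primary screen, cut at about 8% in these data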;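 note: 0% = DMSO wells and 100% = 10 µM SAHA wells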
* = called active by the depositor; · = not tested or not shown; ! = a repeat was not active.

SMILES | HIF activator | SR-BI HDL uptake | AHR activator | GAA850 FXN act | ABCB6 inh MLPCN | SR-BI DiI-HDL act | GAA30 FXN cntr | FXN GAA850 conf
CCCCOc1ccc(Cc2c(O)nc(SC)[nH]c2=O)cc1 | -1.6 | 1.0 | -1.4 | -1.9 | 100.0 | -1.0 | · | ·
Cc1onc(-c2ccccc2)c1NC(=O)N(CCC(=O)O)Cc1ccccc1 | 0.1 | · | -1.0 | 0.3 | 95.0 | · | · | ·
CN(c1cccc(NC(=O)CN(c2ccc(F)cc2)S(C)(=O)=O)c1)S(C)(=O)=O | -1.2 | -10.7 | 1.5 | 1.0 | 98.0 | 10.7 | · | ·
CCSc1ccc(-c2cccc([N+](=O)[O-])c2)nn1 | 4.0 | -0.5 | 4.1 | 8.5* | 98.0 | 0.5 | 97.4* | 28.5*
COc1ccc(/C=C/C(=O)Nc2ccc(-n3nncc3-c3ccc(OC)c(OC)c3)cc2)cc1OC | -0.2 | 69.7 | 15.1 | 8.9* | 99.0 | -69.7 | 22.5* | 17.1*
Cn1c(=NC(=O)c2cccc([N+](=O)[O-])c2)sc2ccccc21 | 4.4 | 54.4 | 18.7 | 9.1* | 95.0 | -54.4 | 120.5* | 36.2*
O=C(COc1ccccc1Br)NCc1ccco1 | 1.1 | -3.2 | -1.6 | 2.3 | 88.0 | 3.2 | · | ·
Nc1c2ccccc2nc2ccccc12 | 6.0 | -7.3 | 26.9 | 12.8*! | 96.0 | 7.3 | -16.4 | 94.0*
Cc1nn(-c2ccccc2)c2c1cc1c(=O)n(C)c(=O)nc-1n2-c1ccccc1F | -0.1 | · | 8.8 | -1.1 | 101.0 | · | · | ·
CCN(CC)S(=O)(=O)c1ccc(OC)nc1 | 0.0 | -41.0 | -0.9 | 10.6* | 100.0 | 41.0 | 19.5 | 6.0
CCc1ccccc1NC(=O)CSc1nc2n[nH]c(C)c2c(=N)n1-c1ccc(OC)cc1 | · | -12.7 | · | -3.9 | 92.0 | 12.7 | · | ·
O=C(CSc1nncn1-c1ccccc1)c1c[nH]c2ccccc12 | 0.1 | 3.3 | 34.5 | 1.8 | 114.0 | -3.3 | · | ·
CC(C)C[C@@]12C(=O)N(c3cccc(F)c3)C(=O)N1[C@H](c1ccc(Cl)cc1)[C@@H]1C(=O)N(C3CCCCC3)C(=O)[C@@H]12 | -0.2 | -26.0 | 1.2 | 15.6* | 97.0 | 26.0 | 25.5* | 14.2*
O=C(COC(=O)C1CC1)Nc1ccc(N=Nc2ccccc2)cc1 | 0.8 | -0.7 | -1.9 | 5.6 | 102.0 | 0.7 | · | ·
COc1ccc2nc(NC(=O)CSc3nnc(C)s3)sc2c1 | 1.0 | -5.9 | 9.6 | 3.2 | 104.0 | 5.9 | · | ·
Cc1ccc(NC(=O)[C@@H](NC(=O)c2cccc(S(=O)(=O)N3CCOCC3)c2)C(C)C)cc1C | -0.1 | 28.4 | 4.5 | -0.3 | 99.0 | -28.4 | · | ·
O=C(NC1CCCC1)c1cc(-c2cccs2)on1 | 32.1* | 12.8 | 0.8 | 18.1* | 104.0 | -12.8 | 158.8* | 91.5*
CCN(CC)CCN1C(=O)C(O)=C(C(C)=O)C1c1ccccc1[N+](=O)[O-] (centres undefined) | 4.0 | 7.4 | 22.6 | 0.4 | 102.0 | -7.4 | · | ·
CN(C)c1ccc(P(=O)(Nc2ccccc2)N2CCOCC2)c(NC(=O)c2cccs2)c1 (centres undefined) | 0.7 | -5.7 | 12.3 | -1.8 | 98.0 | 5.7 | · | ·
COc1ccccc1NC(=S)N(Cc1cccs1)C1CCCC1 | -0.6 | 24.1 | 19.0 | 0.0 | 95.0 | -24.1 | · | ·
CCCCCCSc1ccc([C@H]2N[C@@](CC(C)C)(C(=O)OC)[C@H]3C(=O)N(C)C(=O)[C@@H]23)cc1 | -0.2 | 41.2 | 1.1 | 0.0 | 99.0 | -41.2 | · | ·
CCOC(=O)c1sc(Nc2ccccc2Cl)nc1C | 1.7 | · | -1.6 | 9.9* | 98.0 | · | 102.5* | 39.8*
Nc1ncc2c(n1)-c1ccccc1CC2 | 0.7 | -22.4 | -1.5 | 1.4 | 98.0 | 22.4 | · | ·
COc1cc2c(cc1N)-c1ccc(N)cc1C2=O | · | · | · | 9.4* | 98.0 | · | 117.7* | 38.0*
C/C=C/c1ccc(OCCCCN(C)Cc2ccccc2)c(OC)c1 | -0.2 | 10.3 | 2.5 | 9.5* | 95.0 | -10.3 | 16.2 | 13.2*
SMILES | HIF activator | SR-BI HDL uptake | AHR activator | GAA850 FXN act | ABCB6 inh MLPCN | SR-BI DiI-HDL act | GAA30 FXN cntr | FXN GAA850 conf
Cc1cc2cc(C(c3nnnn3Cc3ccccc3)N3CCc4ccccc43)c(=O)[nH]c2cc1C (centres undefined) | -0.2 | 18.4 | 24.3 | 1.5 | 107.0 | -18.4 | · | ·
CC(=O)N1CCc2cc(S(=O)(=O)N3CCCCCC3)ccc21 | 0.6 | 12.0 | -0.1 | -1.0 | 108.0 | -12.0 | · | ·
Cc1c(C(=O)Nc2nccs2)oc2ccc(F)cc12 | · | 0.7 | 40.2 | 4.5 | 96.0 | -0.7 | · | ·
Cc1nn2c3ccccc3nc2c2ccccc12 | 1.7 | -14.1 | 58.6* | 11.2* | 91.0 | 14.1 | 75.3* | 31.0*
Cc1cccc(-n2nnc(C(=O)NCc3ccccc3Cl)c2N)c1 | 0.8 | 11.0 | -8.8 | 1.5 | 104.0 | -11.0 | · | ·
O=c1c(O)c(-c2ccccc2)oc2ccccc12 | · | -7.4 | · | 8.7* | 99.0 | 7.4 | 54.8* | 18.0*
COc1ccccc1NC(=O)c1cnc(SCC(=O)NCC2CCCO2)n(C)c1=O (centres undefined) | 0.5 | 7.3 | 24.0 | 9.5* | 97.0 | -7.3 | 17.7 | 24.3*
c1ccc(-c2csc(Nc3ncccn3)n2)cc1 | 1.9 | -2.5 | 24.8 | 4.7 | 97.0 | 2.5 | · | ·
COc1ccc(/C(C)=N/OCC(=O)N=Nc2c(O)[nH]c3ccc(Br)cc23)cc1 | -0.3 | -20.9 | 3.9 | 3.4 | 92.0 | 20.9 | · | ·
Cc1nn2cc(-c3ncc(C(F)(F)F)cc3Cl)cnc2c1Br | -3.5 | 23.1 | 4.2 | 10.0* | 91.0 | -23.1 | 54.1* | 19.7*
NC(=O)C1=CC2C3C=CC2(O)C(=O)OC3O1 (centres undefined) | · | -3.2 | · | 8.3* | 104.0 | 3.2 | -27.9 | 16.1*
Cc1nn2cc(-c3ccc(Cl)cc3)cnc2c1Cl | 4.1 | 13.5 | -1.3 | 7.7* | 101.0 | -13.5 | 119.2* | 37.0*
COc1cc(OC)nc(Nc2nc(C(N)CCc3ccccc3)cs2)n1 (centres undefined) | · | · | · | 9.0* | 93.0 | · | 21.1 | 17.0*
CC1CCN(Cc2cc(=O)oc3ccc(C(C)C)cc23)CC1 | -18.0 | 37.0 | 3.2 | 2.0 | 98.0 | -37.0 | · | ·
CCC(=O)Oc1c(S(=O)(=O)c2ccc(C)cc2)c(C)nn1C(C)(C)C | -0.2 | 10.5 | 7.2 | -2.1 | 93.0 | -10.5 | · | ·
Cc1ccc(C(=O)c2sc3nc4c(cc3c2N)CCC4)cc1 | 2.2 | -23.8 | 30.1 | 8.4* | 94.0 | 23.8 | 100.0* | 40.8*
Cc1ccc(N2C(=O)N3[C@H](c4cccc(C)c4)[C@@H]4C(=O)N(Cc5ccccc5)C(=O)[C@@H]4[C@]3(C)C2=O)cc1 | 0.1 | -54.0 | 4.3 | 7.6* | 100.0 | 54.0 | 17.7 | 8.5*
CCOC(=O)C1CCN(S(=O)(=O)c2cccc(-c3csc(C)n3)c2)CC1 | -0.4 | 0.7 | -3.6 | 8.4* | 107.0 | -0.7 | 5.8 | 3.0

Bioassay records: PubChem, several laboratories
